Measured values published in publication PMC3838623 (Journal of Pharmaceutical Sciences, 2013).
Read-outs that look alike come from different tables or passages of the source.

Columns and labels:
plasma proteins [1] = details: cited from earlier work
[2] = tested on: plasma proteins (human plasma); test: Reiterated stepwise equilibrium dialysis, plasma protein binding; format: in vitro ADME; details: two-sided ANOVA
Outline: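 Human plasma spiked with test compound (final 10^6, 10^4 or 10^2 pM) was placed in a 1.0 mL dialysis sac inside a buffer chamber pre-coated with compound-containing buffer. Compound was present in both chambers at inner–outer ratios of 100:1 or 50:1. Dialysis ran 4–5 h at 37 ± 2°C with slow rotation, in triplicate, with radioactivity counting. % bound relative to pre-incubation; mean (SD) analysed by two-sided ANOVA for gender and concentration.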

[3] = cited from earlier work
plasma proteins [4] = details: liraglutide concentration 10^2 pM, cited from earlier work

estimated difference in protein binding, 10^2 pM compared with 10^4 pM ([2]; p = 0.581)	estimated difference in protein-bound liraglutide, females vs. males ([2]; p = 0.593)	Substance	plasma protein binding (plasma proteins [1])	plasma half-life [3]	liraglutide pharmacokinetics in renal impairment ([3]; subjects with mild-to-severe renal impairment versus healthy subjects)	mean (SD) unbound percentage (plasma proteins [4]; healthy subjects)	mean (SD) unbound percentage (plasma proteins [4]; subjects with mild hepatic impairment)
–	–	exenatide: GLP-1 receptor agonist with shorter duration of action, twice-daily administration	does not demonstrate significant levels of plasma protein binding	–	–	–	–
0.05%	−0.18%	liraglutide	–	approximately 13 h	not altered	0.53% (0.46)	0.59% (0.61)
